According to ChEMBL document CHEMBL5042515, “Design and Evaluation of a Novel Peptide-Drug Conjugate Covalently Targeting SARS-CoV-2 Papain-like Protease” (J Med Chem, 2022):
The source made the active and inactive calls. The rule behind the calls is not given here. *1 amine or outer side, *2 acyl side, *3 side chain or, on linkers, in order; H or OH if unused. Where a SMILES comes first, the peptide text is derived from it. Bridges are numbered along the chain shown (N, C = ends). [ ]: non-standard residue; d: D form. The star is where a group is joined. Met(S-mXyl) = C[S+](CC[C@H](N[*:1])C(=O)[*:2])Cc1cccc(C[*:3])c1; 5FAM = O=C1OC2(c3ccc(O)cc3Oc3cc(O)ccc32)c2ccc(C(=O)*)cc21; X2 = C[S+](CC[C@@H](N[*:1])C(=O)[*:2])Cc1cccc(C[*:3])c1; X1 = Cc1ccc(N*)cc1C(=O)NC(C)c1cccc2ccccc12

What was measured:
[1] = Hemolytic activity against mouse erythrocyte at 0 to 60 uM for 1.5 hrs by microplate reader analysis; format: toxicity, cell-based; details: dose 0-60 µM
In short: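 Fresh mouse erythrocytes washed and resuspended in PBS at 10^8/mL, then exposed to serial dilutions starting at 60 μM for 1.5 h at 37 °C. Supernatant hemoglobin read by absorbance. 0.1% Triton X-100 used as 100% control and PBS as blank; % hemolysis calculated relative to both.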

[2] = Inhibition of SARS-CoV PLpro using LRGG-ACC as substrate preincubated for 60 mins followed by substrate addition and measured for 30 mins by enzymatic assay; parameters: species or system Severe acute respiratory syndrome-related coronavirus
[3] = target: Replicase polyprotein 1ab (Middle East respiratory syndrome-related coronavirus (isolate UnitedKingdom/H123990006/2012) (Betacoronavirus England 1) (Humancoronavirus EMC)) (UniProt K9N7C7); assay: Inhibition of MERS PLpro using LRGG-ACC as substrate upto 1000 uM preincubated for 60 mins followed by substrate addition and measured for 30 mins by enzymatic assay; details: dose microM <=1000, time 90.0 min
A549 = assay: Cytotoxicity against human A549 cells assessed as inhibition of cell growth at 1.56 to 100 uM incubated for 24 hrs by MTT assay; format: toxicity, cell-based; details: a549, 24 h, dose 1.56-100 µM
In short: (§1)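 A549 (RPMI-1640) or 293T (DMEM) cells with 10% FBS, plated overnight, then treated 24 h at 1.56–100 μM in medium with 5% FBS. MTT (5 mg/mL reagent) added for 4 h at 37 °C, dissolved in DMSO, absorbance read at 490 nm. DMSO-only control; at least three independent measurements.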

HEK-293T [4] = assay: Cytotoxicity against HEK293T cells assessed as inhibition of cell growth at 1.56 to 100 uM incubated for 24 hrs by MTT assay; format: toxicity, cell-based; details: human, dose 1.56-100 µM; in short: as §1
HEK293T = assay: Covalent binding affinity to SARS-CoV-2 PLpro spiked in HEK293T cells lysate at 10 uM incubated for 1 hr by SDS gel analysis; format: subcellular; details: Severe acute respiratory syndrome coronavirus 2
In short: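 293T cell lysate (300 μg protein) spiked with PLpro (5 μM), then treated with 10 μM FAM-labeled peptide. Labeling read as fluorescent bands on gel.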

[5] = tested on: Severe acute respiratory syndrome coronavirus 2; assay: Binding affinity to SARS-CoV-2 PLpro assessed as covalent bond formation at 10 uM incubated for 1 hr by SDS-PAGE analysis
In short: (§2)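 FAM-labeled peptides (10 μM) incubated with purified SARS-CoV-2 PLpro (5 μM) in PBS for 1 h. Covalent adduct detected by SDS gel analysis.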

[6] = tested on: Severe acute respiratory syndrome coronavirus 2; assay: Binding affinity to SARS-CoV-2 PLpro assessed as covalent bond formation at Cys111 at 10 uM incubated for 1 hr by SDS-PAGE analysis
[7] = tested on: Severe acute respiratory syndrome coronavirus 2; assay: Inhibition of SARS-CoV-2 PLpro using LRGG-ACC as substrate at <=1000 uM preincubated for 60 mins followed by substrate addition and measured for 30 mins by enzymatic assay; details: dose microM <=1000, time 90.0 min
In short: (§3)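 Recombinant His-tagged SARS-CoV-2 PLpro (E. coli BL21(DE3), Ni-NTA then gel filtration) at 0.1 μM, preincubated 1 h at 37 °C with inhibitor diluted from 800 μM. Buffer: 50 mM HEPES pH 7.4, 0.1 mg/mL BSA, 5 mM DTT. Ac-LRGG-ACC substrate at 1 μM final. Fluorescence read at ex 355/em 460 nm for 30 min, at least three times; IC50 from curve fitting.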

[8] = tested on: Severe acute respiratory syndrome coronavirus 2; assay: Covalent binding affinity to SARS-CoV-2 PLpro Cys111 at 30 uM for 4 hrs by In-gel trypsin digestion based MS-MS analysis
In short: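 Peptide (30 μM) with PLpro (5 μM) in Tris buffer, 37 °C, 4 h. Conjugate band excised from 15% SDS-PAGE, destained with ammonium bicarbonate/acetonitrile and trypsin-digested overnight at 16 °C. Peptides extracted in 50% acetonitrile/0.5% formic acid for MS/MS mapping of the modified residue.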

[9] = tested on: Severe acute respiratory syndrome coronavirus 2; assay: Covalent binding affinity to SARS-CoV-2 PLpro by SDS-PAGE analysis
[10] = tested on: Severe acute respiratory syndrome coronavirus 2; assay: Covalent binding affinity to SARS-CoV-2 PLpro assessed as reaction efficiency at 0 to 25 uM for 2 hrs by SDS-PAGE analysis; details: dose 0-25 µM
In short: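 Purified SARS-CoV-2 PLpro (5 μM) incubated with peptide at 0, 2.5, 5, 10, 15, 20 and 25 μM in PBS (pH 7.4, 37 °C). Conjugation resolved on 15% SDS-PAGE.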

[11] = Inhibition of SARS-CoV-2 PLpro using LRGG-ACC as substrate preincubated for 60 mins followed by substrate addition and measured for 30 mins by enzymatic assay; parameters: species or system Severe acute respiratory syndrome coronavirus 2; in short: as §3
[12] = tested on: Severe acute respiratory syndrome-related coronavirus; assay: Inhibition of SARS-CoV PLpro using LRGG-ACC as substrate at <=1000 uM preincubated for 60 mins followed by substrate addition and measured for 30 mins by enzymatic assay; details: dose microM <=1000, time 90.0 min
HEK-293T [13] = assay: Antiviral activity against HEK293T cells co-transfected with plasmids encoding Myc-tagged ISG15, E1/E2/E3 ubiquitin ligases, SARS-CoV-2 PLpro fused with EGFP assessed as recovery of intracellular ISGylation level incubated for 24 hrs by immunoblot analysis; format: functional, cell-based; details: Homo sapiens
In short: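 HEK293T cells co-transfected with Myc-ISG15, E1/E2/E3 ligases and EGFP-fused SARS-CoV-2 PLpro, then kept 24 h at 37 °C in DMEM with 5% FBS plus conjugate. Lysates BCA-normalised, 30 μg per lane. Western blot probed with anti-ISG15, anti-GFP and anti-GAPDH (1:1000), ECL detection.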

HEK-293T [14] = assay: Antiviral activity in HEK293T cells co-transfected with plasmids encoding Renilla luciferase, Firefly luciferase is driven by IFN-beta promoter, MAVS assessed as recovery of suppressed IFN-beta promoter activity at 10 to 100 uM by Dual-Luciferase reporter assay relative to control; format: functional, cell-based; details: Homo sapiens, dose 10-100 µM
In short: (§4)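 HEK293T cells co-transfected with Renilla luciferase reference, IFN-β promoter-driven firefly luciferase, MAVS and SARS-CoV-2 PLpro, then treated with conjugate. Activity scaled to the ISG15-plasmid positive control set as 100%; blank plasmid as negative control; unpaired two-tailed t-test.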

[15] = Drug uptake in human HeLa cells at 10 uM for 4 hrs by tryphan blue staining based flow cytometry relative to control; format: ADME, cell-based
[16] = tested on: Severe acute respiratory syndrome coronavirus 2; assay: Covalent binding affinity to SARS-CoV-2 PLpro assessed as reaction efficiency at 10 uM for 1 hr by SDS-PAGE analysis; in short: as §2
[17] = tested on: Severe acute respiratory syndrome coronavirus 2; assay: Covalent binding affinity to SARS-CoV-2 PLpro assessed as reaction efficiency at 10 uM and incubated for 0.5 to 4 hrs by SDS-PAGE analysis; details: time 0.5-4 hrs, TDE = time-dependent effect
In short: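 Peptide (10 μM) with purified SARS-CoV-2 PLpro (5 μM) in PBS, pH 7.4, 37 °C, sampled at 0.5, 1, 2, 3 and 4 h. Conjugate band resolved on 15% SDS-PAGE.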

HEK-293T [18] = assay: Antiviral activity in HEK293T cells co-transfected with plasmids encoding Renilla luciferase, Firefly luciferase is driven by IFN-beta promoter, MAVS assessed as recovery of suppressed IFN-beta promoter activity at 100 uM by Dual-Luciferase reporter assay; format: functional, cell-based; details: Homo sapiens; in short: as §4

## Cc1ccc(N)cc1C(=O)NC(C)c1cccc2ccccc12 (stereo not drawn)
[1]
  Activity: Non-Toxic
[2]
  IC50: 2.6 µM
[3]
  inhibition: inactive
A549
  Activity: Non-Toxic
HEK-293T [4]
  Activity: Non-Toxic

## Cc1ccc(NC(=O)CC[C@H](NC(=O)c2ccc3c(c2)C(=O)OC32c3ccc(O)cc3Oc3cc(O)ccc32)C(=O)N[C@H]2CSCc3cccc(c3)C[S+](C)CC[C@@H](C(=O)O)NC(=O)CNC(=O)[C@H](CCCNC(=N)N)NC(=O)[C@H](CC(C)C)NC2=O)cc1C(=O)NC(C)c1cccc2ccccc12 (stereo partly drawn) (5FAM-E(X1)CLRG[Met(S-mXyl)]-OH; thioether 2-6)
HEK293T
  Activity: Active

## Cc1ccc(NC(=O)CC[C@H](NC(=O)c2ccc3c(c2)C(=O)OC32c3ccc(O)cc3Oc3cc(O)ccc32)C(=O)N[C@H]2CC[S+](C)Cc3cccc(c3)CSC[C@@H](C(=O)O)NC(=O)CNC(=O)[C@H](CCCNC(=N)N)NC(=O)[C@H](CC(C)C)NC2=O)cc1C(=O)NC(C)c1cccc2ccccc12 (stereo partly drawn) (5FAM-E(X1)[Met(S-mXyl)]LRGC-OH; thioether 2-6)
HEK293T
  Activity: Active

## CC(C)C[C@@H]1NC(=O)[C@@H](N)CSCc2cccc(c2)C[S+](C)CC[C@@H](C(=O)O)NC(=O)CNC(=O)[C@H](CCCNC(=N)N)NC1=O (stereo partly drawn) (H-CLRG[Met(S-mXyl)]-OH; thioether 1-5)
[5]
  Activity: Active
[6]
  Activity: Active
[7]
  inhibition: inactive

## C[S+]1CC[C@@H](C(=O)O)NC(=O)CNC(=O)CNC(=O)[C@H](CCCNC(=N)N)NC(=O)[C@@H](N)CSCc2cccc(c2)C1 (stereo partly drawn) (H-CRGG[Met(S-mXyl)]-OH; thioether 1-5)
[5]
  Activity: Active
[6]
  Activity: Active
[7]
  inhibition: inactive

## Cc1ccc(NC(=O)CC[C@H](N)C(=O)N[C@H]2CSCc3cccc(c3)C[S+](C)CC[C@@H](C(=O)O)NC(=O)CNC(=O)[C@H](CCCNC(=N)N)NC(=O)[C@H](CC(C)C)NC2=O)cc1C(=O)NC(C)c1cccc2ccccc12 (stereo partly drawn) (H-E(X1)CLRG[Met(S-mXyl)]-OH; thioether 2-6)
[1]
  Activity: Non-Toxic
[8]
  Activity: Active
[9]
  Activity: Active
[10]
  Activity: Dose-Dependent Effect
[11]
  IC50: 8.63 µM
[12]
  inhibition: Active
[3]
  inhibition: inactive
HEK-293T [13]
  Activity: Dose-Dependent Effect
HEK-293T [14]
  Activity: Dose-Dependent Effect
A549
  Activity: Non-Toxic
HEK-293T [4]
  Activity: Non-Toxic
[15]
  Drug uptake: Active

## Cc1ccc(NC(=O)CC[C@H](N)C(=O)N[C@@H](CC(C)C)C(=O)N[C@@H](CCCNC(=N)N)C(=O)NCC(=O)NCC(=O)O)cc1C(=O)NC(C)c1cccc2ccccc12 (stereo partly drawn) (H-E(X1)LRGG-OH)
[9]
  Activity: inactive
[11]
  IC50: 15.4 µM
[12]
  inhibition: inactive
[3]
  inhibition: inactive
[15]
  Drug uptake: Active

## Cc1ccc(NC(=O)CC[C@H](N)C(=O)N[C@H]2CC[S+](C)Cc3cccc(c3)CSC[C@@H](C(=O)O)NC(=O)CNC(=O)[C@H](CCCNC(=N)N)NC(=O)[C@H](CC(C)C)NC2=O)cc1C(=O)NC(C)c1cccc2ccccc12 (stereo partly drawn) (H-E(X1)[Met(S-mXyl)]LRGC-OH; thioether 2-6)
[1]
  Activity: Non-Toxic
[9]
  Activity: Active
[10]
  Activity: Dose-Dependent Effect
[16]
  Activity: Active
[17]
  Activity: Tde
[11]
  IC50: 7.4 µM
[2]
  IC50: 3.43 µM
[3]
  inhibition: inactive
HEK-293T [13]
  Activity: Dose-Dependent Effect
HEK-293T [18]
  Activity: inactive
A549
  Activity: Non-Toxic
HEK-293T [4]
  Activity: Non-Toxic
[15]
  Drug uptake: Active

## CC(C)C[C@H](N)C(=O)N[C@H]1CSCc2cccc(c2)C[S+](C)CC[C@H](C(=O)O)NC(=O)CNC(=O)CNC1=O (stereo partly drawn) (H-LCGG[X2]-OH; thioether 2-5)
[7]
  inhibition: inactive

## CC(C)C[C@H](N)C(=O)N[C@@H](CCCNC(=N)N)C(=O)NCC(=O)NCC(=O)N[C@H]1CSCc2cccc(c2)C[S+](C)CC[C@@H](C(=O)O)NC(=O)[C@H](C)NC(=O)[C@H](C)NC(=O)[C@H](C)NC1=O (stereo partly drawn) (H-LRGGCAAA[Met(S-mXyl)]-OH; thioether 5-9)
[5]
  Activity: Active
[6]
  Activity: Active
[7]
  inhibition: inactive

## CC(C)C[C@H](N)C(=O)N[C@@H](CCCNC(=N)N)C(=O)NCC(=O)NCC(=O)N[C@H]1CC[S+](C)Cc2cccc(c2)CSC[C@@H](C(=O)O)NC(=O)[C@H](C)NC(=O)[C@H](C)NC(=O)[C@H](C)NC1=O (stereo partly drawn) (H-LRGG[Met(S-mXyl)]AAAC-OH; thioether 5-9)
[5]
  Activity: Active
[7]
  inhibition: inactive

## CC(C)C[C@H](N)C(=O)N[C@H]1CC[S+](C)Cc2cccc(c2)CSC[C@@H](C(=O)O)NC(=O)CNC(=O)CNC1=O (stereo partly drawn) (H-L[Met(S-mXyl)]GGC-OH; thioether 2-5)
[7]
  inhibition: inactive

## CC(C)C[C@@H]1NC(=O)[C@@H](N)CC[S+](C)Cc2cccc(c2)CSC[C@@H](C(=O)O)NC(=O)CNC(=O)[C@H](CCCNC(=N)N)NC1=O (stereo partly drawn) (H-[Met(S-mXyl)]LRGC-OH; thioether 1-5)
[7]
  inhibition: inactive

## C[S+]1CC[C@H](N)C(=O)N[C@@H](CCCNC(=N)N)C(=O)NCC(=O)NCC(=O)N[C@H](C(=O)O)CSCc2cccc(c2)C1 (stereo partly drawn) (H-[Met(S-mXyl)]RGGC-OH; thioether 1-5)
[5]
  Activity: Active
[7]
  inhibition: inactive
